Measured values reported in ChEMBL document CHEMBL4196166 (J Med Chem, 2018).
Active and inactive are the calls of the source. The rule behind the calls is not given here.

Experiments:
[1] = molecular target: Plasminogen (Homo sapiens, UniProt P00747); assay: Inhibition of plasmin (unknown origin) using chromogenic H-D-Ile-L-Pro-L-Arg-p-nitoraniline as substrate by […]
[2] = tested on: HEK293; assay: Cytotoxicity against HEK293 cells assessed as reduction in cell viability after 48 hrs by CellTiter 96 Aqueous One solution cell proliferation assay; format: cell-based; conditions: Homo sapiens, HEK293, 48 h
Method in brief: (§1)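 Cells grown in DMEM high glucose with 10% heat-inactivated FCS, seeded at 5000/well and left 18 h. Compounds added at 1 nM–100 µM final (0.2% vehicle), n = 4 wells per concentration, with colour blanks. After 48 h, MTS reagent added for 2 h and A490 read. IC50 from a variable-slope sigmoidal fit.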

[3] = tested on: Homo sapiens; assay: Antimetastatic activity against human PSC xenografted in BALB/c nu/nu mouse co-implanted with human AsPC1 cells assessed as reduction in metastasis lesions in liver at 10 mg/kg/day, ip measured after 28 days post first dose by microscopic analysis; format: functional, organism-based
Method in brief: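 Female athymic BALB/c nu/nu mice, 6–8 weeks old. 1×10^6 AsPC-1 and 1×10^6 human pancreatic stellate cells in 50 µL PBS injected into the pancreatic tail. Treatment randomized on day 7 (n = 4/group) for 4 weeks: 10 mg/kg/day ip in 50 mM sodium acetate pH 5.5/10% DMSO/1% Kolliphor HS-15, or gemcitabine 75 mg/kg by oral gavage twice weekly, or vehicle. At kill, liver scored for visible macrometastases, fixed in formalin, and 4 µm sections stained with H&E. Chi-square test.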

[4] = molecular target: T1, Urokinase-type plasminogen activator (Homo sapiens, UniProt P00749); assay: Inhibition of human kidney uPA using chromogenic H-D-Ile-L-Pro-L-Arg-p-nitoraniline as substrate by fluorescence assay
Method in brief: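 Enzyme was uPA from human kidney cells at 10 nM final. […] Absorbance change at 405 nm gave initial rates. IC50 from a sigmoidal fit of % residual activity vs log concentration.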

[5] = molecular target: Coagulation factor X (Homo sapiens, UniProt P00742); assay: Inhibition of factor 10a (unknown origin) using chromogenic H-D-Ile-L-Pro-L-Arg-p-nitoraniline as substrate by fluorescence assay
[6] = molecular target: Prothrombin (Homo sapiens, UniProt P00734); assay: Inhibition of thrombin (unknown origin) using chromogenic H-D-Ile-L-Pro-L-Arg-p-nitoraniline as substrate by […]
[7] = tested on: HT-1080; assay: Cytotoxicity against human HT1080 cells assessed as reduction in cell viability after 48 hrs by CellTiter 96 Aqueous One solution cell proliferation assay; format: functional, cell-based; conditions: HT-1080, 48 h; method in brief: as §1
[8] = tested on: Rattus norvegicus; assay: Diuretic effect in Sprague-Dawley rat assessed as increase in acetazolamide-induced urine volume at 1.5 mg/kg, iv measured after 6 hrs post dose relative to acetazolamide-treated control; format: ADME, organism-based; conditions: in vivo
Method in brief: (§2)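 Male 21-week-old Sprague-Dawley rats, 8 per group. One ip injection of 25 mg/kg acetazolamide (25 mg/mL in 0.9% saline, 1 mL/kg) or vehicle, then one iv injection of 1.5 mg/kg compound (1.5 mg/mL, 1 mL/kg) in 50 mM acetate buffer pH 5.5/5% DMSO, with 0.5% Tween-80 for some compounds. Total urine collected in metabolic cages over 6 h. Urine Na+ and K+ measured on a biochemistry analyzer. Mean ± SEM reported.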

[9] = molecular target: Coagulation factor XI (Homo sapiens, UniProt P03951); assay: Inhibition of factor 11a (unknown origin) using chromogenic L-pyroGlu-L-Pro-L-Arg-p-nitroaniline as substrate by […]
[10] = molecular target: Tissue-type plasminogen activator (Homo sapiens, UniProt P00750); assay: Inhibition of tPA (unknown origin) using chromogenic H-D-Ile-L-Pro-L-Arg-p-nitoraniline as substrate by […]
[11] = molecular target: Urokinase-type plasminogen activator (Mus musculus, UniProt P06869); assay: Inhibition of mouse uPA using Z-Gly-Gly-Arg-AMC as substrate after 15 mins by fluorescence assay
[12] = molecular target: T1, Urokinase-type plasminogen activator; assay: Inhibition of human kidney uPA using Z-Gly-Gly-Arg-AMC as substrate measured over 15 mins by fluorescence assay
[13] = molecular target: Plasma kallikrein (Homo sapiens, UniProt P03952); assay: Inhibition of human plasma kallikrein using chromogenic L-pyroGlu-L-Pro-L-Arg-p-nitroaniline as substrate by fluorescence assay
[14] = molecular target: Vitamin K-dependent protein C (Homo sapiens, UniProt P04070); assay: Inhibition of activated protein C (unknown origin) using chromogenic L-pyroGlu-L-Pro-L-Arg-p-nitroaniline as substrate by fluorescence assay
[15] = tested on: Rattus norvegicus; assay: Antikaliuretic effect in Sprague-Dawley rat assessed as decrease in acetazolamide-induced K+ excretion at 1.5 mg/kg, iv measured after 6 hrs post dose relative to acetazolamide-treated control; format: ADME, organism-based; set-up: scale not given: the % may be the effect or the level left; conditions: in vivo
Method in brief: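 Male 21-week-old Sprague-Dawley rats, 8 per group. Given 25 mg/kg acetazolamide ip (0.9% saline), then 1.5 mg/kg compound iv (50 mM acetate buffer pH 5.5/5% DMSO, plus 0.5% Tween-80 for some analogs). Vehicle-only group included. Total urine collected in metabolic cages over 6 h. Urine Na+ and K+ measured on a biochemistry analyzer; compared with acetazolamide controls.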

[16] = tested on: Rattus norvegicus; assay: Antikaliuretic effect in Sprague-Dawley rat assessed as increase in acetazolamide-induced Na+ excretion at 1.5 mg/kg, iv measured after 6 hrs post dose relative to acetazolamide-treated control; format: ADME, organism-based; conditions: in vivo; method in brief: as §2
[17] = tested on: HepG2; assay: Cytotoxicity against human HepG2 cells assessed as reduction in cell viability after 48 hrs by CellTiter 96 Aqueous One solution cell proliferation assay; format: functional, cell-based; conditions: HepG2, 48 h; method in brief: as §1

Coagulation factor XI, sequence (P03951 19-387 limits assumed): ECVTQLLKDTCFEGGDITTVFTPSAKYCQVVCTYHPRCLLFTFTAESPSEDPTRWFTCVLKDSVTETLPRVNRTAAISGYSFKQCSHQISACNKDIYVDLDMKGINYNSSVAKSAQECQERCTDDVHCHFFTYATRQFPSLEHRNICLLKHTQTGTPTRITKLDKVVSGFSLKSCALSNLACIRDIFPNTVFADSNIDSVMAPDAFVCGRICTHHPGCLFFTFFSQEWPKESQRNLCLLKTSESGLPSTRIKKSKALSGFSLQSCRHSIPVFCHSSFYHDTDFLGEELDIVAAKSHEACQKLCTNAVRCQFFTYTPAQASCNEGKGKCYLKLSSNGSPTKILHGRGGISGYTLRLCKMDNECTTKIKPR
Coagulation factor XI, sequence (P03951 388-625 limits assumed): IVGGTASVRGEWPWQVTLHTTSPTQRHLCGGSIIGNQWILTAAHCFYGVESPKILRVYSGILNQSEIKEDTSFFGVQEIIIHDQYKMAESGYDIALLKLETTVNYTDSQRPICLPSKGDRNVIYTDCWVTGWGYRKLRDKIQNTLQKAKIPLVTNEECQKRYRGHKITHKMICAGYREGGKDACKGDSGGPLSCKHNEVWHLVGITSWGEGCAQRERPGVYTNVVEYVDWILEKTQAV
Plasminogen, sequence (P00747 97-580 limits assumed): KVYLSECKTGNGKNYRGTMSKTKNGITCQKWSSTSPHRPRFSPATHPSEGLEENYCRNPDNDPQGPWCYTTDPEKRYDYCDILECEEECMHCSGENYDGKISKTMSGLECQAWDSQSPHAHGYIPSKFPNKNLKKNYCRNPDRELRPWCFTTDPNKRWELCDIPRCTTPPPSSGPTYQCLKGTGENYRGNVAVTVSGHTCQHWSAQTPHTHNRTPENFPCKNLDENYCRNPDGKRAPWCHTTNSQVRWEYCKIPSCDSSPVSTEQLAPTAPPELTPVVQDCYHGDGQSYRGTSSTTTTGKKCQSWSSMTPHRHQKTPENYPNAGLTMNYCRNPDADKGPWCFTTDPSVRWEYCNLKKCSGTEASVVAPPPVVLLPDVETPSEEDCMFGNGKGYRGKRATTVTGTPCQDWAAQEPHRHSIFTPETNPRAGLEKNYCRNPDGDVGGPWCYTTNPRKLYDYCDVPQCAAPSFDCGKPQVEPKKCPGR
Plasminogen, sequence (P00747 581-810 limits assumed): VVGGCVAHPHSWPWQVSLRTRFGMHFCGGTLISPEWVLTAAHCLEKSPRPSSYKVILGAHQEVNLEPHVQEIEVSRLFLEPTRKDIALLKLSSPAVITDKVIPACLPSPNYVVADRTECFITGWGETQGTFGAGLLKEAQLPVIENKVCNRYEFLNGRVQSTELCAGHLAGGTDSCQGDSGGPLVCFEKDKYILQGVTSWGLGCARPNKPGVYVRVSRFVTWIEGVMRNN
Plasma kallikrein, sequence (P03952 20-390 limits assumed): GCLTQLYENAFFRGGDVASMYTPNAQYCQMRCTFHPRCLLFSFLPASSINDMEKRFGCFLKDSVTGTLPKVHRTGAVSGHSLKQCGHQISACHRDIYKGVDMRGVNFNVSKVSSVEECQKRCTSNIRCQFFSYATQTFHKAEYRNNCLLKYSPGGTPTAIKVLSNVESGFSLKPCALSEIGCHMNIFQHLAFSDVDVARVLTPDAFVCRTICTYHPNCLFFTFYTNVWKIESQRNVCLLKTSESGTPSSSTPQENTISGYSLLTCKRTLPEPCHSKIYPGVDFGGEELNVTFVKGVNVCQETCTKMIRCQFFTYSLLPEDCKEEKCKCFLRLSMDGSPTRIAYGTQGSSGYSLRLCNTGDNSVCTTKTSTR
Plasma kallikrein, sequence (P03952 391-638 limits assumed): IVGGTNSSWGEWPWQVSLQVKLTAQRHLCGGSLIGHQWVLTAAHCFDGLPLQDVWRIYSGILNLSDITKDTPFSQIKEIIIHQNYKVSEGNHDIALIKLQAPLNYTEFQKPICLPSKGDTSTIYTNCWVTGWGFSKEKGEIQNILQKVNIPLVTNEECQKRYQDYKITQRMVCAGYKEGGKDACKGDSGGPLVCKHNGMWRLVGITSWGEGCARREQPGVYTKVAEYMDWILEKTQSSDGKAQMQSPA
Tissue-type plasminogen activator, sequence (P00750 whole entry): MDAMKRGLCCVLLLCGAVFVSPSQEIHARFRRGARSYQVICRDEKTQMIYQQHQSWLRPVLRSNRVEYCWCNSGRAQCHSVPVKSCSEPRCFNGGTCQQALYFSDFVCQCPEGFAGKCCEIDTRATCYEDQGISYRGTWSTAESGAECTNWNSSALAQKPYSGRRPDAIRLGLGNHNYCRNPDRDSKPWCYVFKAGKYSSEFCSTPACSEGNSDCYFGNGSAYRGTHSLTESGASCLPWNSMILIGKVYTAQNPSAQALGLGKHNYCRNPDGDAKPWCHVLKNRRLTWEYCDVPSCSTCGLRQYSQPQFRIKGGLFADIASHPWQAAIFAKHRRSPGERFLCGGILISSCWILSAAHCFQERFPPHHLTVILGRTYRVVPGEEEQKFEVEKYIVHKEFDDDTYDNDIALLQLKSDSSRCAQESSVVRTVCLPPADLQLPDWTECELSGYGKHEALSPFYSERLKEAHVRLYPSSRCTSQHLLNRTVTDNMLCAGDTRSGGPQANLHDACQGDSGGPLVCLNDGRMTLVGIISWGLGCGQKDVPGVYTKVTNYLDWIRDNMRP
Coagulation factor X, sequence (P00742 41-179 limits assumed): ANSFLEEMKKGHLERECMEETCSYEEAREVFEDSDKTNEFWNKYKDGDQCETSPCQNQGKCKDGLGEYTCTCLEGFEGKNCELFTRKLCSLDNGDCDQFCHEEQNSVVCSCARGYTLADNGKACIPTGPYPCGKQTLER
Coagulation factor X, sequence (P00742 235-488 limits assumed): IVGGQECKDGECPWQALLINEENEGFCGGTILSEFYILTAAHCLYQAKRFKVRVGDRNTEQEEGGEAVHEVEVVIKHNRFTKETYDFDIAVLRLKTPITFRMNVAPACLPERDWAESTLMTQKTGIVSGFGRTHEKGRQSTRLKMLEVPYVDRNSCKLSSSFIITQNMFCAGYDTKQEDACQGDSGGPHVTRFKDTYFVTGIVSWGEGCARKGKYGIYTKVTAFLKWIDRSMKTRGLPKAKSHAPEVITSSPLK
Vitamin K-dependent protein C, sequence (P04070 43-197 limits assumed): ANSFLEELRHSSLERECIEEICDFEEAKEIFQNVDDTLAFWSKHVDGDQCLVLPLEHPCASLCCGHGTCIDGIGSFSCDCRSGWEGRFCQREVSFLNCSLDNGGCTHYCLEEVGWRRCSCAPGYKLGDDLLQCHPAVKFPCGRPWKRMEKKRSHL
Vitamin K-dependent protein C, sequence (P04070 212-461 limits assumed): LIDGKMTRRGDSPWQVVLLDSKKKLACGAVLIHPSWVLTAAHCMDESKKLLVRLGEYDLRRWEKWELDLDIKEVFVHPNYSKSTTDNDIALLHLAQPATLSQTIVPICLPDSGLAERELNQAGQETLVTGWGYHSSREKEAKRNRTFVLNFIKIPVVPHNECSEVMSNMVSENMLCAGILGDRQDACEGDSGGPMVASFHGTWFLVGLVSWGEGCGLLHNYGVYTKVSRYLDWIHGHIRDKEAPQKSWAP
Urokinase-type plasminogen activator (Mus musculus, UniProt P06869), sequence (P06869 21-178 limits assumed): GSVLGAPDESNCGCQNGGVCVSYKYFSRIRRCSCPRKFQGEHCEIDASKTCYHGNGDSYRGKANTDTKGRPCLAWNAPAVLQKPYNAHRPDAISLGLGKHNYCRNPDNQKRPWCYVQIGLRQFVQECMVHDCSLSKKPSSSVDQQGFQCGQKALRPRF
Urokinase-type plasminogen activator (Mus musculus, UniProt P06869), sequence (P06869 180-433 limits assumed): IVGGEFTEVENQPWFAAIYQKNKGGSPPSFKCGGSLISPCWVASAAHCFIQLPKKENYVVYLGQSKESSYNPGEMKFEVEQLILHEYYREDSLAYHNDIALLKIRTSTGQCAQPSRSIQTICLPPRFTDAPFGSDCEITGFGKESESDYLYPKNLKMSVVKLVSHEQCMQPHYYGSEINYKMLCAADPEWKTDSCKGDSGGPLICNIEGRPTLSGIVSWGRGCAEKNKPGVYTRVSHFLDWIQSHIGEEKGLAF

Compound | IC50 [1] [µM] | IC50 [2] [µM] | Activity [3] | IC50 [4] [µM] | IC50 [5] [µM] | IC50 [6] [µM] | IC50 [7] [µM] | Activity [8] | IC50 [9] [µM] | IC50 [10] [µM] | Ki [11] [µM] | Ki [12] [µM] | IC50 [13] [µM] | IC50 [14] [µM] | Activity [15] | Activity [16] | IC50 [17] [µM]
COc1ncc(-c2nc(C(=O)NC(=N)N)c(N)nc2N2CCCCCC2)cn1 | > 20 | 74.9 | Active | 0.039 | > 50 | > 20 | 44.8 | Non-Toxic | > 50 | > 20 | 1.61 | 0.053 | > 50 | > 50 | 24% | Non-Toxic | 57.3
N=C(N)NC(=O)c1nc(Cl)c(N2CCCCCC2)nc1N [N,N-HEXAMETHYLENEAMILORIDE] | > 10 | 2.8 | – | 2.4 | > 50 | > 10 | 6.6 | Non-Toxic | > 50 | > 10 | 9.31 | 1.36 | > 50 | > 50 | 24% | Non-Toxic | 20.2
N=C(N)NC(=O)c1nc(-c2cc3ccccc3o2)c(N2CCCCCC2)nc1N | > 10 | 3.1 | Active | 0.53 | > 50 | > 10 | 4.6 | Non-Toxic | 31 | > 10 | 1.8 | 0.183 | 11.3 | > 50 | Non-Toxic | Non-Toxic | 12.7
